≈ marks a conversion by molar mass, not a printed value.
Assays:
Staphylococcus aureus [1] = assay: Tested for in vitro antibacterial activity against Staphylococcus aureus 011 GO64 ofloxacin oxacillin erythromycin resistance phenotype; type: functional
Staphylococcus aureus [2] = assay: Tested for in vitro antibacterial activity against Staphylococcus aureus 011 HT3 phenotype; type: functional
Staphylococcus aureus [3] = assay: Tested for in vitro antibacterial activity against Staphylococcus aureus 011 HT1 novobiocin resistance phenotype; type: functional
Streptococcus pyogenes [4] = assay: Tested for in vitro antibacterial activity against Streptococcus pyogenes O2A1UC1 phenotype; type: functional
Staphylococcus aureus [5] = assay: IC50 was determined for gyrase B of Staphylococcus aureus against novobiocin (0.5 mg/mL) as reference; IC50nov/IC50comp
Enterococcus faecium [6] = assay: Tested for in vitro antibacterial activity against Enterococcus faecium 02D31P2 vancomycin teicoplanin erythromycin resistance phenotype; type: functional
[7] = test system: Staphylococcus epidermidis; assay: Tested for in vitro antibacterial activity against Staphylococcus epidermidis 012GO42 oxacillin resistance phenotype; type: functional
Staphylococcus sp. [8] = assay: Minimum inhibitory concentration evaluated against Staphylococcus species resistant to oxacillin and ofloxacin [47]*; type: functional
Method in brief: (§1)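 Two-fold agar dilution MIC, in µg/mL, against Staphylococcus panels grouped by resistance phenotype (oxacillin and/or ofloxacin resistant). Per-panel values are reported as the geometric mean and MIC90 across strains; the strain count per panel is given in brackets.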

Mus musculus [9] = assay: Protective dose of orally administered compound against intraperitoneally-induced septicaemia model (vancomycin resistant Enterococci faecium D3AP9 strain ) in murine; type: functional; conditions: po, read-out: PD50
Method in brief: (§2)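 PD50 was measured in a murine septicaemia model, with infection induced intraperitoneally with the named Gram-positive strain. Test compound was given orally and the PD50 was calculated by the probit method.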

Mus musculus [10] = assay: Protective dose of orally administered compound against intraperitoneally-induced septicaemia model (Streptococcus pneumoniae PW3 strain) in murine; conditions: po, read-out: PD50
Enterococcus faecium [11] = assay: Minimum inhibitory concentration of the orally administered compound evaluated against vancomycin resistant Enterococci faecium D3HM4 strain in mice; type: functional
Streptococcus sp. [12] = assay: In vitro anti-streptococcal activity against Streptococci species (viridans) [25]* expressed as geometric mean; type: functional
Mus musculus [13] = assay: Protective dose of orally administered compound against intraperitoneally-induced septicaemia model (Enterococci faecalis D2HT6 strain) in murine; type: functional; conditions: po, read-out: PD50; method in brief: as §2
Staphylococcus aureus [14] = assay: Minimum inhibitory concentration of the orally administered compound evaluated against Staphylococcus aureus GO3 strain in mice; type: functional
Staphylococcus sp. [15] = assay: In vitro anti-staphylococcal activity against Staphylococcus species resistant to oxacillin [66]* expressed as geometric mean; type: functional; method in brief: as §1
Staphylococcus sp. [16] = assay: In vitro anti-staphylococcal activity against Staphylococcus species resistant to oxacillin and ofloxacin[47]* expressed as geometric mean; type: functional; method in brief: as §1
Enterococcus faecium [17] = assay: Minimum inhibitory concentration of the orally administered compound evaluated against vancomycin resistant Enterococci faecium D3HM3 strain in mice; type: functional
Staphylococcus sp. [18] = assay: In vitro anti-staphylococcal activity against Staphylococcus species resistant to ofloxacin [59]* expressed as geometric mean; type: functional; method in brief: as §1
Mus musculus [19] = assay: Protective dose of orally administered compound against intraperitoneally-induced septicaemia model (Staphylococcus aureus GO3 strain) in murine; type: functional; conditions: po, read-out: PD50; method in brief: as §2
Streptococcus sp. [20] = assay: Minimum inhibitory concentration evaluated against Streptococci species [38]*; type: functional
Staphylococcus sp. [21] = assay: Minimum inhibitory concentration evaluated against Staphylococcus species [91]*; type: functional; method in brief: as §1
[22] = Tested for half life at the dose of 10 mg/kg when administered intravenously; type: ADME, organism-based; set-up: dose 10 mg/kg, route intravenous; conditions: mouse, in vivo, iv
Method in brief: (§3)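 Mouse pharmacokinetics used 10 mg/kg given IV and PO. Tmax and Cmax (µg/ml) come from oral dosing, half-life is in hours, and oral bioavailability is F%.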

Staphylococcus aureus [23] = assay: Minimum inhibitory concentration of the orally administered compound evaluated against Staphylococcus aureus HT-18 strain in mice; type: functional
Enterococcus faecium [24] = assay: Minimum inhibitory concentration of the orally administered compound evaluated against vancomycin resistant Enterococci faecium D3HT12 strain in mice; type: functional
Mus musculus [25] = assay: Protective dose of orally administered compound against intraperitoneally-induced septicaemia model (Staphylococcus aureus HT18) in murine; type: functional; conditions: po, read-out: PD50; method in brief: as §2
Staphylococcus sp. [26] = assay: Minimum inhibitory concentration evaluated against Staphylococcus species resistant to ofloxacin [59]*; type: functional; method in brief: as §1
Mus musculus [27] = assay: Protective dose of orally administered compound against intraperitoneally-induced septicaemia model (Staphylococcus aureus GR56 strain resistant to oxacillin) in murine; type: functional; conditions: po, read-out: PD50; method in brief: as §2
Mus musculus [28] = assay: Protective dose of orally administered compound against intraperitoneally-induced septicaemia model (vancomycin resistant Enterococci faecium D3HM3 strain ) in murine; type: functional; conditions: po, read-out: PD50; method in brief: as §2
Streptococcus pyogenes [29] = assay: Minimum inhibitory concentration of the orally administered compound evaluated against Streptococcus pyogenes A1UC1 strain in mice
Enterococcus faecium [30] = assay: Minimum inhibitory concentration of the orally administered compound evaluated against Enterococci faecium D3HT7 strain in mice; type: functional
Enterococcus [31] = assay: Minimum inhibitory concentration evaluated against enterococci species susceptible to vancomycin [26]*; type: functional
Mus musculus [32] = assay: Protective dose of orally administered compound against intraperitoneally-induced septicaemia model (Enterococci faecium D3HT7 strain ) in murine; type: functional; conditions: po, read-out: PD50; method in brief: as §2
Mus musculus [33] = assay: Protective dose of orally administered compound against intraperitoneally-induced septicaemia model (Streptococcus agalactiae B1HT3 strain) in murine; conditions: po, read-out: PD50
pneumococci = assay: In vitro anti-streptococcal activity against pneumococci resistant to penicillin [29]* expressed as geometric mean; type: functional
Enterococcus faecium [34] = assay: Minimum inhibitory concentration of the orally administered compound evaluated against vancomycin resistant Enterococci faecium D3AP9 strain in mice; type: functional
Staphylococcus sp. [35] = assay: In vitro anti-staphylococcal activity against Staphylococcus species [91]* expressed as geometric mean; type: functional
Method in brief: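 Two-fold agar-dilution MICs (µg/mL) were run on a panel of staphylococcal isolates and summarised as the geometric mean across strains.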

Mus musculus [36] = assay: Protective dose of orally administered compound against intraperitoneally-induced septicaemia model (Streptococcus pyogenes A1UC1 strain) in murine; conditions: po, read-out: PD50
[37] = Tested for Cmax value at the dose of 10 mg/kg when administered perorally in mouse; type: ADME, organism-based; set-up: dose 10 mg/kg, route oral; conditions: in vivo, po; method in brief: as §3
Mus musculus [38] = assay: Protective dose of orally administered compound against intraperitoneally-induced septicaemia model (vancomycin resistant Enterococci faecium D3HT12 strain ) in murine; type: functional; conditions: po, read-out: PD50
Method in brief: (§4)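 Mice infected intraperitoneally to induce septicaemia, then given the compound by mouth. PD50 was calculated by the probit method.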

Enterococcus [39] = assay: Minimum inhibitory concentration evaluated against enterococci species resistant to vancomycin [65]*; type: functional
[40] = Tested for bioavailability of the compound; type: ADME, organism-based; conditions: mouse, in vivo; method in brief: as §3
Enterococcus faecalis = assay: Minimum inhibitory concentration of the orally administered compound evaluated against Enterococci faecalis D2HT6 strain in mice; type: functional
[41] = Minimum inhibitory concentration of the orally administered compound evaluated against […] PW3 strain in mice; type: functional
Enterococcus [42] = assay: In vitro anti-enterococcal activity against enterococci species susceptible to vancomycin [26]* expressed as geometric mean; type: functional
Enterococcus [43] = assay: Minimum inhibitory concentration evaluated against enterococci species resistant to vancomycin and teicoplanin [17]*; type: functional
Enterococcus [44] = assay: In vitro anti-enterococcal activity against enterococci species resistant to vancomycin and teicoplanin [17]* expressed as geometric mean; type: functional
Mus musculus [45] = assay: Protective dose of orally administered compound against intraperitoneally-induced septicaemia model (Staphylococcus aureus HT-17 strain) in murine; type: functional; conditions: po, read-out: PD50; method in brief: as §2
[46] = Minimum inhibitory concentration evaluated against pneumococci resistant to penicillin [29]*; type: functional
[47] = Tested for Tmax value at the dose of 10 mg/kg when administered perorally in mouse; type: ADME, organism-based; set-up: dose 10 mg/kg, route oral; conditions: in vivo, po; method in brief: as §3
Staphylococcus sp. [48] = assay: Minimum inhibitory concentration evaluated against Staphylococcus species resistant to oxacillin [66]*; type: functional; method in brief: as §1
Staphylococcus aureus [49] = assay: Minimum inhibitory concentration of the orally administered compound evaluated against Staphylococcus aureus HT-17 strain in mice; type: functional
Streptococcus sp. [50] = assay: Minimum inhibitory concentration evaluated against Streptococci species (viridans) [25]*; type: functional
Streptococcus sp. [51] = assay: In vitro anti-streptococcal activity against Streptococci species [38]* expressed as geometric mean; type: functional
Staphylococcus aureus [52] = assay: Minimum inhibitory concentration of the orally administered compound evaluated against Staphylococcus aureus GR56 strain resistant to oxacillin in mice; type: functional
Mus musculus [53] = assay: Protective dose of orally administered compound against intraperitoneally-induced septicaemia model (vancomycin resistant Enterococci faecium D3HM4 strain ) in murine; type: functional; conditions: po, read-out: PD50; method in brief: as §4

## C#CCONC(=O)O[C@H]1[C@@H](O)[C@H](Oc2ccc3c(O)c(/C(C)=N/OC)c(=O)oc3c2C)O[C@@H](CC)[C@@H]1OC
Staphylococcus aureus [1]
  MIC: 0.6 µg/mL (≈ 1.12 µM)
Staphylococcus aureus [2]
  MIC: 0.3 µg/mL (≈ 0.561 µM)
Staphylococcus aureus [3]
  MIC: 20 µg/mL (≈ 37.4 µM)
Streptococcus pyogenes [4]
  MIC: 2.5 µg/mL (≈ 4.68 µM)
Staphylococcus aureus [5]
  Ratio: 2.6
Enterococcus faecium [6]
  MIC: 40 µg/mL (≈ 74.8 µM)
[7]
  MIC: 0.3 µg/mL (≈ 0.561 µM)

## C#CCONC(=O)O[C@H]1[C@@H](O)[C@H](Oc2ccc3c(=O)c(/C(C)=N/OC)c(O)oc3c2C)OC2(CCCC2)[C@@H]1OC
Staphylococcus sp. [8]
  MIC90: 0.15 µg/mL (≈ 0.268 µM)
Mus musculus [9]
  ED50: 44 mg/kg
Mus musculus [10]
  ED50: 8.5 mg/kg
Enterococcus faecium [11]
  MIC: 0.6 µg/mL (≈ 1.07 µM)
Streptococcus sp. [12]
  GM: 0.59
Mus musculus [13]
  ED50: 10 mg/kg
Staphylococcus aureus [14]
  MIC: 0.3 µg/mL (≈ 0.535 µM)
Staphylococcus sp. [15]
  GM: 0.097
Staphylococcus sp. [16]
  GM: 0.081
Staphylococcus aureus [2]
  MIC: < 0.04 µg/mL
Enterococcus faecium [17]
  MIC: 0.08 µg/mL (≈ 0.143 µM)
Staphylococcus aureus [3]
  MIC: 1.2 µg/mL (≈ 2.14 µM)
Staphylococcus sp. [18]
  GM: 0.082
Mus musculus [19]
  ED50: 7.1 mg/kg
Streptococcus sp. [20]
  MIC90: 1.2 µg/mL (≈ 2.14 µM)
Staphylococcus sp. [21]
  MIC90: 0.15 µg/mL (≈ 0.268 µM)
[22]
  half-life: 150 min
Staphylococcus aureus [23]
  MIC: < 0.04 µg/mL
Enterococcus faecium [24]
  MIC: 0.15 µg/mL (≈ 0.268 µM)
Mus musculus [25]
  ED50: 5.6 mg/kg
Staphylococcus sp. [26]
  MIC90: 0.15 µg/mL (≈ 0.268 µM)
Mus musculus [27]
  ED50: 1 mg/kg
Mus musculus [28]
  ED50: 32 mg/kg
Streptococcus pyogenes [29]
  MIC: 0.15 µg/mL (≈ 0.268 µM)
Enterococcus faecium [30]
  MIC: 0.15 µg/mL (≈ 0.268 µM)
Enterococcus [31]
  MIC90: 1.2 µg/mL (≈ 2.14 µM)
Mus musculus [32]
  ED50: 112 mg/kg
Mus musculus [33]
  ED50: 27.7 mg/kg
pneumococci
  GM: 0.12
Enterococcus faecium [34]
  MIC: 0.6 µg/mL (≈ 1.07 µM)
Staphylococcus sp. [35]
  GM: 0.099
Mus musculus [36]
  ED50: 37.6 mg/kg
[37]
  Cmax: 5400 ng/mL
Mus musculus [38]
  ED50: 40 mg/kg
Enterococcus [39]
  MIC90: 0.6 µg/mL (≈ 1.07 µM)
[40]
  bioavailability: 62%
Streptococcus pyogenes [4]
  MIC: 0.15 µg/mL (≈ 0.268 µM)
Enterococcus faecalis
  MIC: 0.3 µg/mL (≈ 0.535 µM)
[41]
  MIC: 1.2 µg/mL (≈ 2.14 µM)
Enterococcus [42]
  GM: 0.26
Enterococcus [43]
  MIC90: 0.3 µg/mL (≈ 0.535 µM)
Staphylococcus aureus [5]
  Ratio: 2.6
Enterococcus [44]
  GM: 0.16
Enterococcus faecium [6]
  MIC: 0.15 µg/mL (≈ 0.268 µM)
Mus musculus [45]
  ED50: 2.8 mg/kg
[46]
  MIC90: 0.3 µg/mL (≈ 0.535 µM)
[47]
  Tmax: 30 min
Staphylococcus sp. [48]
  MIC90: 0.15 µg/mL (≈ 0.268 µM)
Staphylococcus aureus [49]
  MIC: 0.15 µg/mL (≈ 0.268 µM)
Streptococcus sp. [50]
  MIC90: 1.2 µg/mL (≈ 2.14 µM)
Streptococcus sp. [51]
  GM: 0.47
Staphylococcus aureus [52]
  MIC: 0.08 µg/mL (≈ 0.143 µM)
Mus musculus [53]
  ED50: 77 mg/kg
[7]
  MIC: < 0.04 µg/mL

## C#CCONC(=O)O[C@H]1[C@@H](O)[C@H](Oc2ccc3c(=O)c(/C(C)=N/OC)c(O)oc3c2C)OC2(CCCCC2)[C@@H]1OC
Staphylococcus aureus [1]
  MIC: 0.15 µg/mL (≈ 0.261 µM)
Staphylococcus aureus [2]
  MIC: < 0.04 µg/mL
Staphylococcus aureus [3]
  MIC: 0.6 µg/mL (≈ 1.04 µM)
Streptococcus pyogenes [4]
  MIC: 0.6 µg/mL (≈ 1.04 µM)
Staphylococcus aureus [5]
  Ratio: 2.6
Enterococcus faecium [6]
  MIC: 0.15 µg/mL (≈ 0.261 µM)
[7]
  MIC: < 0.04 µg/mL

— ChEMBL document CHEMBL1133253, “Improved antibacterial activities of coumarin antibiotics bearing 5',5'-dialkylnoviose: biological activity of RU79115” (Bioorg Med Chem Lett, 2000)
